# PubChem BioAssay
# Unmarked numbers belong to inactive results. Results filed as inconclusive are left out. The source made the active and inactive calls.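 Rule for the calls, unless noted: active = RAM network inhibition above 8.4% in each of two replicates, 3 SD over the compound average; inconclusive = above 8.4% inhibition in only one replicate; inactive = 8.4% inhibition or less in each replicate.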
# Columns and labels:
# [1] = OD615 S. cerevisiae growth inhibition, permissive medium, pilot counter-assay, permissive growth control for S. cerevisiae lifespan shortening project (AID 705;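 active = growth inhibition above 25% in both replicates, a cutoff set 3 SD above the mean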); conditions: OD615, 24 h, at 10 µM, stronger effect = higher value
# How it was run: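 assay system = Saccharomyces cerevisiae strain carrying genetically modified DeaD replicative-lifespan system | medium = SC raffinose/galactose permissive medium | dosing = 10 µM single dose, 0.25% DMSO | schedule = 24 h compound exposure at 30 °C after 4 h pre-growth | measured by = OD at 615 nm | read-out basis = growth inhibition from lowered OD615 after 24 h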
# [2] = Restrictive medium S. cerevisiae growth inhibition, OD615, pilot screen of yeast lifespan reduction project, restrictive growth control (AID 706;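 active = growth inhibition above a set limit, 3 SD over mean compound inhibition, in both replicates, cut at about 43% in these data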;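 note: modified DeaD lifespan yeast strain shifted to restrictive glucose medium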); conditions: OD615, 48 h, at 10 µM, stronger effect = higher value
# How it was run: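 Buffer or medium: CSMM-D glucose medium. Material: genetically modified Saccharomyces cerevisiae, DeaD replicative lifespan assay strain. Times: 48 h compound exposure at 30 °C. Measured by: optical density at 615 nm.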
# [3] = viability gain of MRP-1-high H69AR cells under doxorubicin, pilot screen, MRP-1 activator project, CellTiter-Glo, duplicate (AID 807;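 active = viability increase at or above a cutoff of the median across tested compounds plus 3 SD, cut at about 8.5% in these data, passing the limit was not always enough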;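 note: compound pretreatment 18-22 h then 72 h combined with doxorubicin; 0% = doxorubicin alone and 100% = vehicle without doxorubicin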); conditions: H69AR viability with doxorubicin, CellTiter-Glo luminescence; at 10 µM; stronger effect = higher value
# [4] = growth suppression of beta-catenin knockout HCT116, pilot screen, human colon tumor cells (AID 823;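 active = cell viability at or below a set limit in both duplicate runs, the limit being the all-compound median minus 4 SD, cut at about 23% in these data, passing the limit was not always enough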;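 note: 0% = wells killed by 20 µM Hyamine and 100% = untreated DMSO cell wells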); conditions: CellTiter-Glo, 60 h, at 10 µM, stronger effect = lower value
# [5] = growth suppression of PTEN-deleted HCT116, pilot screen, cell-based, HCT116 clonal line, CellTiter-Glo (AID 824;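 active = viability at or below 27.92% in each of two runs, the all-compound median minus 4 SD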;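 note: 0% = 20 µM Hyamine control and 100% = vehicle cell control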); conditions: 60 h, at 10 µM, stronger effect = lower value
# [6] = inhibitors of the yeast RAM network, pilot screen, dse1pr::URA3 reporter, 5-FOA selection (AID 869;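 active = inhibition over a set limit, the all-compound mean plus 3 SD, in both replicate runs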;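 note: 0% = DMSO wells with no growth and 100% = 10 µM 1-NA-PP1 with full growth; RAM network block rescues cells from 5-FOA so hits raise OD615 growth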); conditions: S. cerevisiae dse1pr::URA3 5-FOA growth, OD615, 2 d; at 10 µM; stronger effect = higher value; strain carries analog-sensitive mutant Cbk1 kinase
# [7] = RAM signaling pathway blockade in yeast – S. cerevisiae, Pdr1DBD-CYC8 efflux-inhibited sensitized strain, primary screen (AID 1298);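 note: 0% = DMSO untreated cells without growth and 100% = 10 µM 1-NA-PP1 full growth; higher means more yeast growth rescued from 5-FOA killing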; conditions: S. cerevisiae cbk1-as DSE1-URA3 strain, 5-FOA growth OD615, 2 d; at 50 µM; stronger effect = higher value
Compound,growth inhibition [1] [%],growth inhibition [2],viability increase [3] [%],viability [4] [%],viability [5] [%],inhibition [6] [%],RAM network inhibition [7] [%]
COc1ccc(C)cc1NC(=O)CN(c1ccccc1F)S(C)(=O)=O,-8.48,-0.695%,-1.51,94.6,103,-0.63,0.32
Cc1ccc(NC(=O)C2CCN(S(=O)(=O)c3cccc4cccnc34)CC2)nc1,2.12,-7.59%,-2.71,88.1,87.2,-0.475,3.26
O=C(c1ccc(CS(=O)(=O)c2ccccc2)o1)N1CCOCC1,-12.2,-15.5%,-0.71,105,95.8,1.19,3.8
CCC(=O)N1CCc2cc(Br)cc(S(=O)(=O)N3CCN(C(=O)c4ccco4)CC3)c21,-4.72,-21.7%,-1.56,91.6,95.4,2.48,1.88
COC(=O)CC1Oc2ccccc2N(Cc2ccccc2)C1=O (stereo not given),-21.8,-15.5%,-0.13,92.2,92.5,1.56,3.83
CCOC(=O)C1CCN(C(=O)C2CCN(S(=O)(=O)c3cccc4cccnc34)CC2)CC1,4.06,3.42%,-1.75,102,97.6,0.585,1.1
COc1ccc(N2C(=O)C3CCCN3C2c2ccccc2OC)cc1 (stereo not given),2.4,-3.83%,-3.2,103,97.4,0.02,0.12
O=C(NCc1ccc(F)cc1)C1CCC(=O)N1CCc1ccccc1 (stereo not given),-5.54,7.93%,-0.77,96.4,93.2,0.22,-1.59
O=C(Cn1nc(-c2ccc(Cl)cc2)ccc1=O)NCC1CCCO1 (stereo not given),-1.09,-10.1%,-1.53,92.5,93.8,1.24,7.63
COc1ccc(C2NC(=O)NC(C)=C2C(=O)Nc2cccc(C)c2C)cc1 (stereo not given),-6.41,1.47%,-1.09,101,103,0.77,1.64
O=C1CN(C(=O)CN2CCOCC2)C(c2ccccc2)c2cc(Br)ccc2N1 (stereo not given),-9.19,-11.4%,-3.48,96.4,92.8,0.785,1.01
COc1ccc2c(c1)C(=O)CC(c1ccccc1F)O2 (stereo not given),-12,-1.22%,-3.63,65.4,74.3,1.22,5.83
CCOCN(C(=O)Cn1c(CO)nc2ccccc21)c1c(C)cccc1CC,-10.7,0.69%,-3.12,89.4,94.4,2.68,7.56
CCN1CCN(C(c2ccccc2)c2sc3nc(C)nn3c2O)CC1 (stereo not given),0.24,1.3%,-1.49,102,101,1.31,5.66
COc1cccc(C2CC(=O)NC(SC)=C2C#N)c1 (stereo not given),-1.85,-4.75%,-2.47,98.7,95.7,-0.015,2.87
NC(=O)c1ccsc1NC(=O)C1CCCCC1,-3.66,-5.7%,-0.9,102,101,0.965,0.22
O=c1[nH]c(NC2CCCCC2)nnc1Cc1ccccc1,-10,-5.11%,0.04,102,97.6,2.53,1.52
COc1ccc(S(=O)(=O)NCC2CCC(C(=O)N3CCC4(CC3)OCCO4)CC2)cc1 (stereo not given),-5.13,-3.68%,-1.38,94.2,90.6,0.81,2.29
CCN(CC)C(=O)CN(Cc1ccccc1)S(=O)(=O)c1ccc(F)cc1,-8.49,-11.4%,-0.99,93.8,97.5,1.32,2.88
CCOC(=O)N1CCC(NC(=O)C2CCCCN2S(=O)(=O)c2ccc(F)cc2)CC1 (stereo not given),-12.5,-1.21%,-3.71,94,89.6,0.405,-0.16
CC1Cc2nc(SCC(=O)N3CCCC3)n(C)c(=O)c2S1 (stereo not given),-3.58,-13.8%,-3.27,98.2,87.9,1.17,5.83
Cc1sc2nc(SCC(=O)N3CCCC3)[nH]c(=O)c2c1C,-0.89,-6.9%,-1.34,104,98,0.26,1.77
O=C(O)C1CCCCN1S(=O)(=O)c1ccc(Cl)s1 (stereo not given),-2.17,1.02%,-1.27,101,97.3,0.505,-0.42
CCC1CCCCN1C(=O)CSc1nnc(-c2cccc(Cl)c2)o1 (stereo not given),8.15,46.1% (active),-3.24,86.8,91.5,1.4,1.06
Cc1cc(NC(=O)Nc2cccc3ccccc23)no1,-3.55,1.52%,-4,95.3,89.1,-0.175,5.09
